Experimental data reported in ChEMBL document CHEMBL1914394, “Synthesis and spectroscopic characterization of 4-butoxyethoxy-N-octadecyl-1,8-naphthalimide as a new fluorescent probe for the determination of proteins” (Bioorg Med Chem Lett, 2011).

What was measured:
Albumin [1] = target: T1, Albumin (Bos taurus, UniProt P02769); test: Binding affinity to bovine serum albumin assessed as decrease in fluorescence intensity at 1.5 x 10^-5 mol/L at pH 7.4 by fluorescence spectroscopy in presence of Cu2+ cations; format: ADME; conditions: cattle, isolated protein, pH 7.4, 15 µM
Procedure, shortened: (§1)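 Fluorescence of the BON–BSA system in HCl–Tris pH 7.4 recorded with each interfering ion or amino acid added at different concentrations. Excitation 373 nm; emission scanned 390–550 nm; intensity change noted.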

Albumin [2] = target: T1, Albumin; test: Binding affinity to bovine serum albumin assessed as decrease in fluorescence intensity at 1.5 x 10^-5 mol/L at pH 7.4 by fluorescence spectroscopy in presence of K+ cations; format: ADME; conditions: cattle, isolated protein, pH 7.4, 15 µM; procedure, shortened: as §1
Albumin [3] = target: T1, Albumin; test: Binding affinity to bovine serum albumin assessed as decrease in fluorescence intensity at 1.5 x 10^-5 mol/L at pH 7.4 by fluorescence spectroscopy in presence of lysine; format: ADME; conditions: cattle, isolated protein, pH 7.4, 15 µM; procedure, shortened: as §1
Albumin [4] = target: T1, Albumin; test: Binding affinity to bovine serum albumin assessed as stem-volmer quenching constant at pH 7.4 at 298K by fluorescence spectroscopic analysis; format: ADME; conditions: cattle, isolated protein
Procedure, shortened: (§2)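 BSA intrinsic fluorescence titrated with increasing BON in HCl–Tris buffer, pH 7.4, at each of four temperatures. F0/F (without/with BON) plotted against BON concentration; the Stern–Volmer quenching constant KSV is taken from the linear fit.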

Albumin [5] = target: T1, Albumin; test: Binding affinity to bovine serum albumin assessed as quenching constant at pH 7.4 at 308K by fluorescence spectroscopic analysis; format: ADME; conditions: cattle, isolated protein
Procedure, shortened: (§3)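 Quenching series of BSA with rising BON levels in HCl–Tris pH 7.4, run at four temperatures. KSV comes from the F0/F versus [BON] Stern–Volmer plot. The bimolecular quenching rate constant is calculated as Kq = KSV/τ0, with a biopolymer fluorescence lifetime τ0 of 10^-8 s.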

Albumin [6] = target: T1, Albumin; test: Binding affinity to bovine serum albumin assessed as stem-volmer quenching constant at pH 7.4 at 308K by fluorescence spectroscopic analysis; format: ADME; conditions: cattle, isolated protein; procedure, shortened: as §2
Albumin [7] = target: T1, Albumin; test: Binding affinity to bovine serum albumin assessed as decrease in fluorescence intensity peak1 at 1.71 x 10^-5 mol/L at pH 7.4 at 293K by three-dimensional fluorescence spectroscopy analysis; format: ADME; parameters: scale not given: the % may be the effect or the level left; conditions: cattle, isolated protein, pH 7.4, 17.1 µM
Albumin [8] = target: T1, Albumin; test: Binding affinity to bovine serum albumin assessed as stem-volmer quenching constant at pH 7.4 at 303K by fluorescence spectroscopic analysis; format: ADME; conditions: cattle, isolated protein; procedure, shortened: as §2
Albumin [9] = target: T1, Albumin; test: Binding affinity to bovine serum albumin assessed as decrease in fluorescence intensity at 1.5 x 10^-5 mol/L at pH 7.4 by fluorescence spectroscopy in presence of Br- anions; format: ADME; conditions: cattle, isolated protein, pH 7.4, 15 µM; procedure, shortened: as §1
Albumin [10] = target: T1, Albumin; test: Binding affinity to bovine serum albumin assessed as quenching constant at pH 7.4 at 298K by fluorescence spectroscopic analysis; format: ADME; conditions: cattle, isolated protein; procedure, shortened: as §3
Albumin [11] = target: T1, Albumin; test: Binding affinity to bovine serum albumin assessed as decrease in fluorescence intensity at 1.5 x 10^-5 mol/L at pH 7.4 by fluorescence spectroscopy in presence of Zn2+ cations; format: ADME; conditions: cattle, isolated protein, pH 7.4, 15 µM; procedure, shortened: as §1
Albumin [12] = target: T1, Albumin; test: Binding affinity to bovine serum albumin assessed as decrease in fluorescence intensity at 1.5 x 10^-5 mol/L at pH 7.4 by fluorescence spectroscopy in presence of proline; format: ADME; conditions: cattle, isolated protein, pH 7.4, 15 µM; procedure, shortened: as §1
Albumin [13] = target: T1, Albumin; test: Binding affinity to bovine serum albumin assessed as decrease in fluorescence intensity at 1.5 x 10^-5 mol/L at pH 7.4 by fluorescence spectroscopy in presence of Ni2+ cations; format: ADME; conditions: cattle, isolated protein, pH 7.4, 15 µM; procedure, shortened: as §1
Albumin [14] = target: T1, Albumin; test: Binding affinity to bovine serum albumin assessed as decrease in fluorescence intensity at 1.5 x 10^-5 mol/L at pH 7.4 by fluorescence spectroscopy in presence of tyrosine; format: ADME; conditions: cattle, isolated protein, pH 7.4, 15 µM; procedure, shortened: as §1
Albumin [15] = target: T1, Albumin; test: Binding affinity to bovine serum albumin assessed as decrease in fluorescence intensity at 1.5 x 10^-5 mol/L at pH 7.4 by fluorescence spectroscopy in presence of Pb2+ cations; format: ADME; conditions: cattle, isolated protein, pH 7.4, 15 µM; procedure, shortened: as §1
Albumin [16] = target: T1, Albumin; test: Binding affinity to bovine serum albumin assessed as decrease in fluorescence intensity at 1.5 x 10^-5 mol/L at pH 7.4 by fluorescence spectroscopy in presence of Ca2+ cations; format: ADME; conditions: cattle, isolated protein, pH 7.4, 15 µM; procedure, shortened: as §1
Albumin [17] = target: T1, Albumin; test: Binding affinity to bovine serum albumin assessed as decrease in fluorescence intensity at 1.5 x 10^-5 mol/L at pH 7.4 by fluorescence spectroscopy in presence of Na+ cations; format: ADME; conditions: cattle, isolated protein, pH 7.4, 15 µM; procedure, shortened: as §1
Albumin [18] = target: T1, Albumin; test: Binding affinity to bovine serum albumin assessed as decrease in fluorescence intensity at 1.5 x 10^-5 mol/L at pH 7.4 by fluorescence spectroscopy in presence of glycine; format: ADME; conditions: cattle, isolated protein, pH 7.4, 15 µM; procedure, shortened: as §1
Albumin [19] = target: T1, Albumin; test: Binding affinity to bovine serum albumin assessed as quenching constant at pH 7.4 at 293K by fluorescence spectroscopy; conditions: cattle, isolated protein
Albumin [20] = target: T1, Albumin; test: Binding affinity to bovine serum albumin assessed as stem-volmer quenching constant at pH 7.4 at 293K by fluorescence spectroscopic analysis; format: ADME; conditions: cattle, isolated protein; procedure, shortened: as §2
Albumin [21] = target: T1, Albumin; test: Binding affinity to bovine serum albumin assessed as binding constant at pH 7.4 at 303K by fluorescence spectroscopic analysis; format: ADME; conditions: cattle, isolated protein
Procedure, shortened: (§4)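 BSA fluorescence quenched by BON in HCl–Tris, pH 7.4, at four temperatures. Binding constants come from fitting the quenching data to the modified Stern–Volmer equation.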

Albumin [22] = target: T1, Albumin; test: Binding affinity to bovine serum albumin assessed as binding constant at pH 7.4 at 293K by fluorescence spectroscopic analysis; format: ADME; conditions: cattle, isolated protein; procedure, shortened: as §4
Albumin [23] = target: T1, Albumin; test: Binding affinity to bovine serum albumin assessed as decrease in fluorescence intensity at 1.5 x 10^-5 mol/L at pH 7.4 by fluorescence spectroscopy in presence of Mn2+ cations; format: ADME; conditions: cattle, isolated protein, pH 7.4, 15 µM; procedure, shortened: as §1
Albumin [24] = target: T1, Albumin; test: Binding affinity to bovine serum albumin assessed as binding constant at pH 7.4 at 298K by fluorescence spectroscopic analysis; format: ADME; conditions: cattle, isolated protein; procedure, shortened: as §4
Albumin [25] = target: T1, Albumin; test: Binding affinity to bovine serum albumin assessed as decrease in fluorescence intensity at 1.5 x 10^-5 mol/L at pH 7.4 by fluorescence spectroscopy in presence of Mg2+ cations; format: ADME; conditions: cattle, isolated protein, pH 7.4, 15 µM; procedure, shortened: as §1
Albumin [26] = target: T1, Albumin; test: Binding affinity to bovine serum albumin assessed as quenching constant at pH 7.4 at 303K by fluorescence spectroscopic analysis; format: ADME; conditions: cattle, isolated protein; procedure, shortened: as §3
Albumin [27] = target: T1, Albumin; test: Binding affinity to bovine serum albumin assessed as decrease in fluorescence intensity at 1.5 x 10^-5 mol/L at pH 7.4 by fluorescence spectroscopy in presence of Fe3+ cations; format: ADME; conditions: cattle, isolated protein, pH 7.4, 15 µM; procedure, shortened: as §1
Albumin [28] = target: T1, Albumin; test: Binding affinity to bovine serum albumin assessed as decrease in fluorescence intensity at 1.5 x 10^-5 mol/L at pH 7.4 by fluorescence spectroscopy in presence of Cl- anions; format: ADME; conditions: cattle, isolated protein, pH 7.4, 15 µM; procedure, shortened: as §1
Albumin [29] = target: T1, Albumin; test: Binding affinity to bovine serum albumin assessed as decrease in fluorescence intensity at 1.5 x 10^-5 mol/L at pH 7.4 by fluorescence spectroscopy in presence of tryptophane; format: ADME; conditions: cattle, isolated protein, pH 7.4, 15 µM; procedure, shortened: as §1
Albumin [30] = target: T1, Albumin; test: Binding affinity to bovine serum albumin assessed as decrease in fluorescence intensity at 1.5 x 10^-5 mol/L at pH 7.4 by fluorescence spectroscopy in presence of SO42+ anions; format: ADME; conditions: cattle, isolated protein, pH 7.4, 15 µM; procedure, shortened: as §1
Albumin [31] = target: T1, Albumin; test: Binding affinity to bovine serum albumin assessed as decrease in fluorescence intensity at 1.5 x 10^-5 mol/L at pH 7.4 by fluorescence spectroscopy in presence of Mo6+ cations; format: ADME; conditions: cattle, isolated protein, pH 7.4, 15 µM; procedure, shortened: as §1
Albumin [32] = target: T1, Albumin; test: Binding affinity to bovine serum albumin assessed as binding constant at pH 7.4 at 308K by fluorescence spectroscopic analysis; format: ADME; conditions: cattle, isolated protein; procedure, shortened: as §4
Albumin [33] = target: T1, Albumin; test: Binding affinity to bovine serum albumin assessed as decrease in fluorescence intensity at 10^-5 mol/L at pH 7.4 at 298K by fluorescence spectroscopy in presence of warfarin; format: ADME; parameters: scale not given: the % may be the effect or the level left; conditions: cattle, isolated protein, pH 7.4, 10 µM
Procedure, shortened: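 Site-marker displacement by fluorescence titration: BON and BSA held at a 10:1 molar ratio, then warfarin added stepwise to the mixture. Excitation 280 nm; emission recorded 290–400 nm.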

Albumin [34] = target: T1, Albumin; test: Binding affinity to bovine serum albumin assessed as decrease in fluorescence intensity at 1.5 x 10^-5 mol/L at pH 7.4 by fluorescence spectroscopy in presence of PO42+ anions; format: ADME; conditions: cattle, isolated protein, pH 7.4, 15 µM; procedure, shortened: as §1
Albumin [35] = target: T1, Albumin; test: Binding affinity to bovine serum albumin assessed as decrease in fluorescence intensity at 1.5 x 10^-5 mol/L at pH 7.4 by fluorescence spectroscopy in presence of Cr3+ cations; format: ADME; conditions: cattle, isolated protein, pH 7.4, 15 µM; procedure, shortened: as §1
Albumin [36] = target: T1, Albumin; test: Binding affinity to bovine serum albumin assessed as quenching constant at pH 7.4 at 293K by fluorescence spectroscopic analysis; format: ADME; conditions: cattle, isolated protein; procedure, shortened: as §3
Albumin [37] = target: T1, Albumin; test: Binding affinity to bovine serum albumin assessed as decrease in fluorescence intensity peak2 at 1.71 x 10^-5 mol/L at pH 7.4 at 293K by three-dimensional fluorescence spectroscopy analysis; format: ADME; parameters: scale not given: the % may be the effect or the level left; conditions: cattle, isolated protein, pH 7.4, 17.1 µM

T1 sequence (P02769 whole entry): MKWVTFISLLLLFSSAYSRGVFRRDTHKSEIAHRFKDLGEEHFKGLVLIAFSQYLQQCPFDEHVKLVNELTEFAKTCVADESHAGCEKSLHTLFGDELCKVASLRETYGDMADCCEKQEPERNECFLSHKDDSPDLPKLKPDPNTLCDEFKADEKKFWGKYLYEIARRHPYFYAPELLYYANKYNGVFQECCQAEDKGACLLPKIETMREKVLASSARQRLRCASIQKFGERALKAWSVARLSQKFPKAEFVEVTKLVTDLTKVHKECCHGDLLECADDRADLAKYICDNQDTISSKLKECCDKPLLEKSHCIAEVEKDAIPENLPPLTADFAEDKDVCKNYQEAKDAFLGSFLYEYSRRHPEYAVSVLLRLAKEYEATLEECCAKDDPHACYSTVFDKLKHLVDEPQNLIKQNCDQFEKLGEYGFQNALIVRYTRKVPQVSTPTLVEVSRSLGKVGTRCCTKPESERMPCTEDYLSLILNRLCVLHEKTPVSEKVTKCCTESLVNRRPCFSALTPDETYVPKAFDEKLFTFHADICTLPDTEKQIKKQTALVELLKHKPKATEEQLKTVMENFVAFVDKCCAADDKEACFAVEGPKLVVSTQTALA

Activity (Albumin [1]): Not Active | Activity (Albumin [2]): Not Active | Activity (Albumin [3]): Active | KSV (Albumin [4]): 9.03 ×10³ L/mol | Kq (Albumin [5]): 8.54 ×10¹¹ L/mol/s | KSV (Albumin [6]): 8.54 ×10³ L/mol | Activity (Albumin [7]): 25.16% | KSV (Albumin [8]): 8.76 ×10³ L/mol | Activity (Albumin [9]): Active | Kq (Albumin [10]): 9.03 ×10¹¹ L/mol/s | Activity (Albumin [11]): Not Active | Activity (Albumin [12]): Active | Activity (Albumin [13]): Not Active | Activity (Albumin [14]): Active | Activity (Albumin [15]): Not Active | Activity (Albumin [16]): Not Active | Activity (Albumin [17]): Not Active | Activity (Albumin [18]): Active | Activity (Albumin [19]): Active | KSV (Albumin [20]): 9.4 ×10³ L/mol | Kb (Albumin [21]): 2.12 ×10³ L/mol | Kb (Albumin [22]): 3.89 ×10³ L/mol | Activity (Albumin [23]): Not Active | Kb (Albumin [24]): 2.82 ×10³ L/mol | Activity (Albumin [25]): Not Active | Kq (Albumin [26]): 8.76 ×10¹¹ L/mol/s | Activity (Albumin [27]): Not Active | Activity (Albumin [28]): Active | Activity (Albumin [29]): Active | Activity (Albumin [30]): Active | Activity (Albumin [31]): Not Active | Kb (Albumin [32]): 1.77 ×10³ L/mol | Activity (Albumin [33]): 42% | Activity (Albumin [34]): Active | Activity (Albumin [35]): Not Active | Kq (Albumin [36]): 9.4 ×10¹¹ L/mol/s | Activity (Albumin [37]): 37.24%
SMILES: CCCCCCCCCCCCCCCCCCN1C(=O)c2cccc3c(OCCOCCCC)ccc(c23)C1=O
